Results from different studies.
Compare with care: the assays were run in different laboratories.
Target: Mitogen-activated protein kinase kinase kinase 13 (MAP3K13, Homo sapiens, UniProt O43283)
Sequence (O43283 1-966, as in one of the studies): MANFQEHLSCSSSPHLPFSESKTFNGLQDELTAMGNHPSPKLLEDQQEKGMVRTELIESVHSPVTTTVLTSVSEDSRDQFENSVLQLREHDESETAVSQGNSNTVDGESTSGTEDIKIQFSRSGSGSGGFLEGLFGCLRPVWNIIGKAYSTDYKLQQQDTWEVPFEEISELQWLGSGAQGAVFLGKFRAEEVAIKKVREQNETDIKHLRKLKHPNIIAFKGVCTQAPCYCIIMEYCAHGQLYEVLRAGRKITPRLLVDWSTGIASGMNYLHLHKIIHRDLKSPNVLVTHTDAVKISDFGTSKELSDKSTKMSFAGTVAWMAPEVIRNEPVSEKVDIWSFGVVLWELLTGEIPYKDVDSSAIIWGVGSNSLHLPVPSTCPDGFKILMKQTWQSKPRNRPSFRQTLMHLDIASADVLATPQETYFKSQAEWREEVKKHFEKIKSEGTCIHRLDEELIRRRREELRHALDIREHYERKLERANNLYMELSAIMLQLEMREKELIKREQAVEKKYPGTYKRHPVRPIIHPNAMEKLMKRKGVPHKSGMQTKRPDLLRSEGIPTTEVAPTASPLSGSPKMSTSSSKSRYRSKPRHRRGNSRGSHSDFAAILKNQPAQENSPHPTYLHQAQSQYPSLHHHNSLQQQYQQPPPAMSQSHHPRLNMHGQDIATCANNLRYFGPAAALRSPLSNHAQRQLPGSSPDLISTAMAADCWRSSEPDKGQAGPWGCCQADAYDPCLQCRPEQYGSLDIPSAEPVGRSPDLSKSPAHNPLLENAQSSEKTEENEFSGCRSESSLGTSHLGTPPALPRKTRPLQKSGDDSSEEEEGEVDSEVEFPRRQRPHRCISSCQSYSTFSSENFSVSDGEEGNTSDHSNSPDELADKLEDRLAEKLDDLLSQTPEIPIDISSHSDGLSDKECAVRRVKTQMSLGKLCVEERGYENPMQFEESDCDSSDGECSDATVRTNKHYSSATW

CO[C@@H](C)c1c(Nc2ccc([C@H](N(C)C(=O)C3CCS(=O)(=O)CC3)C(F)(F)F)cc2)cnc2cc(Cl)nn12
remaining binding (cell-free assay, competition with immobilised ligand; 1 µM): 78%

CN(C)c1nccc(-c2cnn3ncccc23)n1
remaining binding (binding; 1 µM): 85%

COc1cnc(Nc2cccc(S(N)(=O)=O)c2)nc1N1CCN(c2ccccc2)CC1
remaining binding (binding, competition with immobilised ligand; 1 µM): 96%

CN(CCCC(F)(F)F)c1nccc(-c2cnn3ncccc23)n1
remaining binding (binding; 1 µM): 100%

O=C(Nc1c[nH]nc1C(=O)NC1CCNCC1)c1cc(F)cc(F)c1
remaining binding (binding, competition with immobilised ligand; 1 µM): 100%

O=C(c1ccc(Nc2nccc(-c3cc4ccccc4s3)n2)cc1)N1CCC(N2CCCC2)CC1
remaining binding (binding, competition with immobilised ligand; 1 µM): 68%

COc1ccnn2ncc(-c3ccnc(N(C)C)n3)c12
remaining binding (binding; 1 µM): 21%

O=C(NC[C@@H]1[C@H]2CN(C(=O)OCc3cc(C(F)(F)F)cc(C(F)(F)F)c3)C[C@@H]12)c1ccc2[nH]nnc2c1
remaining binding (cell-free assay, competition with immobilised ligand; 1 µM): 86%

C[C@H]1CCN(c2nccc(-c3cnn4ncccc34)n2)C1
remaining binding (binding; 1 µM): 62%

COc1ncc2cc3ccccc3nc2c1C#N
remaining binding (cell-free assay, competition with immobilised ligand; 5 µM): 92%

CN(C)c1nccc(-c2cnc3ncccn23)n1
remaining binding (binding; 1 µM): 76%

Cc1cnc(Nc2ccc(C(=O)N3CCC(N4CCCC4)CC3)cc2)nc1-c1cc2ccccc2s1
remaining binding (binding, competition with immobilised ligand; 1 µM): 25%

CC(=O)C1=C(C)N(c2cccc(C(F)(F)F)c2)C(=O)N[C@@H]1c1ccc(C#N)nc1
remaining binding (cell-free assay, competition with immobilised ligand; 1 µM): 92.4%

F[C@@H]1CCN(c2nccc(-c3cnn4ncccc34)n2)C1
remaining binding (binding; 1 µM): 100%

Cc1c(C(=O)O)cc(-c2ccc(C3CCNCC3)cc2)c2ccc(-c3ccc(C(F)(F)F)cc3)cc12
remaining binding (binding, competition with immobilised ligand; 1 µM): 100%

c1cncc(-c2cccc(Nc3nccc(NC4CCCCC4)n3)c2)c1
remaining binding (binding, competition with immobilised ligand; 10 µM): 83%

O=C(NCCCC1CCCCC1)c1ccc(CNC(=O)c2cnn(-c3ccccc3)c2C(F)(F)F)cc1
remaining binding (cell-free assay, competition with immobilised ligand; 0.1 µM): 100%

O=C(NCCCN1CCOCC1)c1ccc(Nc2nccc(-c3cc4ccccc4s3)n2)cc1
remaining binding (binding, competition with immobilised ligand; 1 µM): 79%

COCCOc1nc(-c2ccc(Cl)nc2)nc2c1CN(C(=O)c1ncn3ccccc13)CC2
remaining binding (cell-free assay, competition with immobilised ligand; 0.1 µM): 87%

FC(F)(F)Oc1cccc(-c2cnc3ccc(-c4ccncc4)nn23)c1
remaining binding (cell-free assay, competition with immobilised ligand; 5 µM): 83%
